CHO parental Ca – ATP-evoked calcium signal inhibitors, parental CHO, primary screen, counter-screen for OX1R antagonist project, cell-based, fluorescence, Fluo-8 calcium dye. parental CHO-K1, ATP-induced calcium, Fluo-8 fluorescence. inhibition, % at 5.6 µM. 330,000 tested, 0.63% active. AID 463079, 2010;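 active = inhibition above that plate's mean sample inhibition plus 3 SD, cut at about 26% in these data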;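 also: 0% = ATP-challenged DMSO wells and 100% = DMSO wells without ATP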
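Material: parental CHO cells / Compound: single nominal dose of 5.6 µM per compound / Signal: Fluo-8 fluorescence / Replicates: singlicate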
EP2 mod – EP2 receptor modulators, cAMP readout, primary screen, cell-based, HTRF cAMP, PGE2 stimulation; Prostaglandin E2 receptor EP2 subtype (Homo sapiens), P43116; EP2-expressing cells, cAMP HTRF FRET, PGE2 co-stimulation; induction, % at 25 µM; 260,000 tested, 0.83% active; AID 940, 2007;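 active = compounds whose cAMP rise, as percent of the full-agonist control response, exceeds 60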;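 also: rat C6 glioma line stably carrying human EP2 under a CMV promoter; the protocol text gives 20 µM as final concentration; 100% = response of wells given 1 µM PGE2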
GPR7 antagonist – GPR7 receptor antagonists, primary screen, cell-based, fluorescence, single concentration; Neuropeptides B/W receptor type 1 (Homo sapiens), P48145; GPR7-expressing cells, fluorescence antagonist assay; inhibition, % at 4.4 µM; 290,000 tested, 1.1% active; AID 1861, 2009; in the data active = inhibition above about 16%, passing the limit was not always enough;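 also: cells stimulated with the agonist NPW; 0% = agonist with vehicle and 100% = vehicle without agonist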
Target sequence (P48145 whole entry, looked up): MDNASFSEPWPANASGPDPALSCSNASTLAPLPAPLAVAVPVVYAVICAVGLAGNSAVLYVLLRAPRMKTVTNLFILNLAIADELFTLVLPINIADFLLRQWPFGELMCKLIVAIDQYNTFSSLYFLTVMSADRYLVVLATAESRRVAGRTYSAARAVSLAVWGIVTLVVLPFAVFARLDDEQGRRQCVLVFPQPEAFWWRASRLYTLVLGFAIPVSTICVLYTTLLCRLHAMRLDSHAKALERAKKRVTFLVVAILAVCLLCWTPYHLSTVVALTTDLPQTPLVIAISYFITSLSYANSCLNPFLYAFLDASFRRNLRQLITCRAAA
OX1R antag-1 – OX1R (HCRTR1) antagonists, primary screen, fluorescence, CHO/OX1R cells, Fluo-8 calcium, orexin A; Fluo-8 calcium fluorescence; Orexin/Hypocretin receptor type 1 (Homo sapiens), O43613; inhibition, % at 5 µM; 330,000 tested, 0.43% active;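 active = inhibition above its plate's threshold, mean inhibition of all tested compounds on the plate plus 3 SD, cut at about 37% in these data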;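 also: 0% = orexin A challenge wells and 100% = SB-334867-A antagonist wells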
Target sequence (O43613 whole entry, looked up): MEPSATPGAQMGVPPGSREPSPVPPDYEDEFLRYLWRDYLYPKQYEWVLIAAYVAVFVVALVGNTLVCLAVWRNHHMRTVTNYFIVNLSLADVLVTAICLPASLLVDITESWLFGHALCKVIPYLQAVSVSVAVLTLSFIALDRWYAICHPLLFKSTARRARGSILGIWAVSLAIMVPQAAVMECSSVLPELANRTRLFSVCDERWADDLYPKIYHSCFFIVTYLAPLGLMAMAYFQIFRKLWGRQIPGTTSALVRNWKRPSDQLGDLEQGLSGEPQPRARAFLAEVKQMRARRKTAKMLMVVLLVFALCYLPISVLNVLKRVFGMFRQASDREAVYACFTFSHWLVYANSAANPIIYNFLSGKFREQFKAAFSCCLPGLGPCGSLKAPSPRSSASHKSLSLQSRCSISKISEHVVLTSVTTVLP
PGE2 EP2 inh – human EP2 receptor antagonists, primary screen, TR-FRET cAMP, C6 glioma cells; Prostaglandin E2 receptor EP2 subtype (Homo sapiens), P43116; inhibition, % at 25 µM; C6 glioma cells expressing human EP2; cells stimulated with saturating PGE2; 260,000 tested, 0.52% active;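 active = percent inhibition above 40 after rounding to a whole number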;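 also: rat C6 glioma host cells with rolipram phosphodiesterase inhibitor present; the protocol text gives 20 µM as final concentration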
OX1R antag-2 – antagonists of human orexin 1 receptor (OX1R); OX1R-expressing cells, FRET antagonist read-out; inhibition, % at 6.6 µM; Orexin/Hypocretin receptor type 1 (Homo sapiens), O43613; 330,000 tested, 1.8% active; in the data active = inhibition mostly above about 38%, no sharp cut-off; inactive = mostly below about 40%;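 also: 0% = agonist challenge alone and 100% = reference antagonist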
OX1R HTRF conf – OX1R (HCRTR1) antagonists, confirmation, cell-based, HTRF. shares compounds with OX1R antag-2. OX1R-expressing cells, HTRF antagonist assay. inhibition, % at 6.6 µM. 1,800 tested, 49% active; in the data active = inhibition above about 55%;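 also: CHO cells expressing OX1R stimulated with orexin A at about EC80; 0% = agonist challenge alone and 100% = reference antagonist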
CHO-K1 HTRF – signal inhibition in parental CHO-K1 cells, counter-screen for OX1R antagonist project, cell-based, HTRF | shares compounds with OX1R antag-2 | HTRF counterscreen | inhibition, % at 6.6 µM | 1,800 tested, 48% active | AID 493232, 2011; in the data active = inhibition above about 17%;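 also: 0% = agonist challenge with vehicle and 100% = vehicle alone without agonist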
* = called active by the depositor; / = no result given; + = active, no number. The list is not random: actives were taken first. Their share in the collection is about 3.7%.

SMILES | CHO parental Ca | EP2 mod | GPR7 antagonist | OX1R antag-1 | PGE2 EP2 inh | OX1R antag-2 | OX1R HTRF conf | CHO-K1 HTRF
O=C(Nc1cccnc1)c1cnc2ccccc2n1 | -1.1 | 27.6 | -12.4 | -6.8 | 7.3 | 108.9* | 43.3 | 45.5*
O=C(NNC(=O)C12CC3CC(CC(Cl)(C3)C1)C2)c1csc(N2CCOCC2)n1 | -8.7 | / | 19.1 | -12.5 | / | 5.2 | / | /
CCSc1nsc(NC(C)=O)n1 | / | 13.3 | / | / | 15.9 | / | / | /
COc1ccc(OCC(O)CN2CCC(CN3C(=O)c4cccc5cccc(c45)C3=O)CC2)cc1 (stereo unspecified) | -20.3 | / | / | -20.0 | / | 45.9 | / | /
O=C(O)c1ccccc1C(=O)OCCc1cc2ccccc2c(=O)o1 | -6.5 | / | / | 1.4 | / | 12.7 | / | /
CCCCNC(=O)c1cc2c(=O)n3cccc(C)c3nc2n(CCN2CCOCC2)c1=N | -38.4 | -29.5 | 8.5 | -23.5 | / | 112.0* | 49.9 | 54.9*
Brc1cc2c(cc1Br)OCCOCCOCCOCCO2 | -14.4 | -34.9 | 10.6 | -39.1 | 2.4 | 21.5 | / | /
NS(=O)(=O)c1ccc(CNC(=O)c2cc(-c3ccccn3)nc3ccc(Cl)cc23)cc1 | -8.2 | -11.7 | -11.2 | 4.0 | 12.4 | 83.5* | 59.2* | 4.5
COc1cccc(C(=O)NC2CC3CCCC(C2)N3CC(=O)Nc2ccccc2C(F)(F)F)c1 (stereo unspecified) | -19.1 | / | -14.9 | 7.7 | / | 89.7* | 89.1* | 6.5
O=C(N/N=C/c1ccccc1[N+](=O)[O-])C(=O)N1CCCC1 | 1.0 | 28.3 | 7.7 | -14.8 | 0.9 | 92.2* | 22.1 | 26.4*
CC(/C=N\NC(=O)Cn1cncn1)=C/c1ccc(C(C)C)cc1 | -3.0 | 41.5 | -3.8 | 10.0 | 6.9 | 3.4 | / | /
Cc1cc(O)ccc1NC(=O)CCN1C(=O)c2ccc([N+](=O)[O-])cc2C1=O | 6.2 | -27.1 | -2.7 | 5.8 | 6.3 | 150.7* | 68.8* | 74.2*
CCN(C(=O)COC(=O)/C=C/c1cnc2ccccc2n1)C1CCS(=O)(=O)C1 (stereo unspecified) | -4.8 | 21.2 | -2.9 | -11.1 | 8.2 | 82.2* | 38.6 | 46.5*
Cc1ccc(/C=c2\sc3n(c2=O)CN(c2ccc(Br)cc2)CN=3)o1 | 2.6 | -49.0 | 7.8 | 7.9 | 30.7 | 23.3 | / | /
COc1ccccc1NC(=O)COC(=O)c1ccc2c(c1)nc(C)n2-c1ccccc1 | -19.2 | 27.9 | -2.7 | -12.2 | 9.9 | 18.8 | / | /
COc1ccc(/C=C/c2nc(-c3ccccc3)cc(=O)[nH]2)cc1 | -24.7 | -6.5 | -18.7 | -5.7 | 8.4 | 56.4 | / | /
O=C(COC(=O)Cc1ccc(Cl)cc1)NCCc1ccccc1 | -3.7 | / | / | 15.1 | / | 1.6 | / | /
CCC(=O)Nc1ccc(-c2nc3ccccc3c(=O)o2)cc1 | / | -28.8 | -2.0 | / | 4.1 | / | / | /
COc1ccc(Cc2nnc(NC(=O)c3cc(OC)cc(OC)c3)s2)cc1 | -20.3 | -90.7 | 8.2 | -26.9 | 15.3 | 13.3 | / | /
CCOC(=O)C1=CN(Cc2cccc(F)c2)S(=O)(=O)N(C)C1c1ccc(F)c(Cl)c1 (stereo unspecified) | -7.2 | / | / | 19.4 | / | 13.1 | / | /
S=c1[nH]nc2nnc3ccccc3n12 | 1.6 | -25.7 | -6.1 | -10.8 | 7.5 | 85.3* | 88.0* | 79.0*
CN1CCN(Cc2c(O)ccc3cc(-c4ccccn4)c(=O)oc23)CC1 | -21.7 | 28.4 | -2.5 | -16.1 | 3.0 | 80.8* | 49.4 | 33.4*
CCC1(CC)Nc2ccccc2C(=O)N1c1ccc(OC)cc1 | -4.6 | 0.1 | 4.2 | -12.0 | 5.8 | 5.1 | / | /
O=C(O)c1ccc(Nc2ncc([N+](=O)[O-])cc2[N+](=O)[O-])cc1 | -7.9 | 6.2 | -9.6 | -2.4 | 9.3 | 93.4* | 68.2* | 107.1*
CN(C)c1ccc(/C=N/NC(=O)c2ccccc2Cl)cc1 | 0.8 | -45.8 | 4.9 | -3.0 | 9.2 | 24.6 | / | /
SMILES | CHO parental Ca | EP2 mod | GPR7 antagonist | OX1R antag-1 | PGE2 EP2 inh | OX1R antag-2 | OX1R HTRF conf | CHO-K1 HTRF
O=C(c1ccc(F)cc1)N1CCN(C(=O)c2ccc([N+](=O)[O-])cc2)CC1 | -6.0 | 9.6 | -0.4 | -23.3 | 7.1 | 85.8* | 44.3 | 34.5*
COc1ccc(C(=O)C[n+]2ccc(-c3nnc4n3CCC4)cc2)cc1 | -3.6 | 14.2 | -11.5 | -8.4 | 4.2 | 84.8* | 64.5* | 49.8*
NC(=O)C1CCN(C2=C(NS(=O)(=O)c3ccc(Cl)cc3)C(=O)c3ccccc3C2=O)CC1 | -7.2 | -24.3 | -11.7 | -34.3 | 5.1 | 179.3* | 52.8 | 56.9*
CN(CCO)c1cc(N2CCC3(CC2)OCCO3)c2nonc2c1[N+](=O)[O-] | 6.6 | 12.4 | -0.8 | -4.2 | 5.0 | 128.8* | 60.0* | 56.0*
CCOCCCNC(=S)N(Cc1cc2c(C)ccc(C)c2[nH]c1=O)C1CCCC1 | / | 3.5 | / | / | 10.9 | / | / | /
COc1ccc2nc3sc(C(=O)N4CCN(C)CC4)cc3cc2c1 | -4.3 | -9.0 | 5.3 | 10.4 | / | 110.3* | 34.9 | 26.8*
CCN(c1ccc(NC(=O)COC(=O)c2ccc(C)c(S(=O)(=O)N3CCOCC3)c2)cc1)C(C)C | -10.7 | 3.5 | 1.2 | -26.9 | 4.7 | 1.6 | / | /
O=C(c1cc([N+](=O)[O-])cc([N+](=O)[O-])c1)N(c1ccccn1)c1ccccn1 | 7.7 | 26.6 | -9.7 | 4.8 | 7.6 | 103.4* | 48.8 | 71.8*
O=[N+]([O-])c1ccc(F)c(N=Cc2ccc(Br)s2)c1 | 8.8 | -2.8 | -5.6 | 3.4 | 2.9 | 16.9 | / | /
C=CCNC(=O)CCC(=O)NNc1nc2ccccc2c2nc(-c3ccccc3)nn12 | -5.3 | -1.2 | -2.1 | 26.8 | 2.2 | 84.0* | 85.5* | 5.7
O=C(Cn1nc(C(=O)O)c2ccccc2c1=O)Nc1ccc(Br)cc1 | -6.8 | / | -13.8 | 19.9 | / | 29.6 | / | /
NC(=O)C1CCN(C2CC(=O)N(c3ccc(F)c(Cl)c3)C2=O)CC1 (stereo unspecified) | -3.7 | 4.9 | -0.3 | -4.1 | 11.8 | 21.0 | / | /
O=[N+]([O-])c1c(NCCO)cc(N2CCC3(CC2)OCCO3)c2nonc12 | 0.0 | 1.2 | 9.1 | 4.3 | 7.9 | 169.7* | 45.8 | 82.4*
COc1ccc(-c2nn(-c3ccccc3)cc2/C=N/NC(=O)c2cccc(S(=O)(=O)Nc3ccccc3OC)c2)cc1 | -10.0 | -25.9 | 7.7 | -6.1 | 9.6 | 14.1 | / | /
O=C(N/N=C/c1cc2c3c(c1O)CCCN3CCC2)c1ccccc1O | / | 6.8 | 6.2 | / | 6.1 | / | / | /
c1csc(-c2nnc(-c3ccc(N4CCOCC4)cc3)o2)c1 | -9.7 | -21.8 | -2.6 | 14.1 | 16.9 | 77.3* | 83.1* | 12.2
O=C(C1CCCO1)N1CCN(S(=O)(=O)c2cccc3nsnc23)CC1 (stereo unspecified) | -7.9 | 21.7 | -5.0 | -11.8 | 6.9 | 95.9* | 40.7 | 56.0*
COC(=O)[C@H](C)NC(=O)NCc1ccc(S(N)(=O)=O)cc1 | -1.7 | 7.2 | -11.4 | 2.9 | 2.8 | 15.0 | / | /

From PubChem
